Measured values from different studies.
Compare with care: the assays were run in different laboratories.
Target: Fibroblast growth factor receptor 2 (FGFR2, Homo sapiens, UniProt P21802)

| SMILES | read-out | mode | technique | tested at | quantity | result |
| --- | --- | --- | --- | --- | --- | --- |
| COc1ccc2oc(-c3ccc4nc(N)oc4c3)c/c(=N\c3ccccc3NC(=O)CCN)c2c1 | binding | – | – | 1 µM | remaining binding | 95% |
| CC(C)S(=O)(=O)c1ccc2nccc(Nc3ccc4sc(C5CCCC5)nc4c3)c2c1 | enzyme activity | inhibitor | – | 1 µM | activity vs control | 110% |
| N#Cc1ccc(NC(=O)Nc2ccccc2)cc1 | cell-free assay | – | competition with immobilised ligand | 25 µM | remaining binding | 100% |
| Cc1ccc(NC(=O)c2ccnc(C(F)(F)F)c2)cc1-c1cc(OCCO)nc(N2CCOCC2)c1 | binding | – | competition with immobilised ligand | 1 µM | remaining binding | 91% |
| C1=C/COCc2cc(ccc2OCCN2CCCC2)Nc2nccc(n2)-c2cccc(c2)COC/1 | binding | – | – | 0.1 µM | remaining binding | 94% |
| CO[C@@H]1[C@H](N(C)C(=O)c2ccccc2)C[C@H]2O[C@]1(C)n1c3ccccc3c3c4c(c5c6ccccc6n2c5c31)C(=O)NC4 | enzyme activity | inhibitor | – | 1 µM | inhibition | 42% |
| CCCCC(=O)Nc1ccc(-c2ccc3ncn(CCC)c(=O)c3c2)cn1 | binding | – | competition with immobilised ligand | 0.5 µM | remaining binding | 86% |
| C=CC(=O)N1CCC([C@@H]2CCNc3c(C(N)=O)c(-c4ccc(Oc5ccccc5)cc4)nn32)CC1 | cell-free assay | – | – | 1 µM | inhibition | 14% |
| CN1CCN(C(=O)c2ccc(NC(=O)Nc3ccc(N(C)c4ccnc(Nc5ccc(CS(C)(=O)=O)cc5)n4)cc3)cc2)CC1 | binding | – | competition with immobilised ligand | 1 µM | remaining binding | 99% |
